Active and inactive are the calls of the source.
Legend:
Format in all cases: cell-based
[1] = biological target: T1, Solute carrier family 26 member 6 (Mus musculus) (UniProt Q8CIW6); assay: Inhibition of mouse slc26a6 expressed in FRT cells co-expressing EYFP-H148Q/I152L/F46L assessed as reduction in protein-mediated chloride/iodide exchange at 10 uM preincubated for 10 mins followed by NaI-substituted PBS addition and measured by YFP-based fluorescence assay
T1 sequence (whole entry): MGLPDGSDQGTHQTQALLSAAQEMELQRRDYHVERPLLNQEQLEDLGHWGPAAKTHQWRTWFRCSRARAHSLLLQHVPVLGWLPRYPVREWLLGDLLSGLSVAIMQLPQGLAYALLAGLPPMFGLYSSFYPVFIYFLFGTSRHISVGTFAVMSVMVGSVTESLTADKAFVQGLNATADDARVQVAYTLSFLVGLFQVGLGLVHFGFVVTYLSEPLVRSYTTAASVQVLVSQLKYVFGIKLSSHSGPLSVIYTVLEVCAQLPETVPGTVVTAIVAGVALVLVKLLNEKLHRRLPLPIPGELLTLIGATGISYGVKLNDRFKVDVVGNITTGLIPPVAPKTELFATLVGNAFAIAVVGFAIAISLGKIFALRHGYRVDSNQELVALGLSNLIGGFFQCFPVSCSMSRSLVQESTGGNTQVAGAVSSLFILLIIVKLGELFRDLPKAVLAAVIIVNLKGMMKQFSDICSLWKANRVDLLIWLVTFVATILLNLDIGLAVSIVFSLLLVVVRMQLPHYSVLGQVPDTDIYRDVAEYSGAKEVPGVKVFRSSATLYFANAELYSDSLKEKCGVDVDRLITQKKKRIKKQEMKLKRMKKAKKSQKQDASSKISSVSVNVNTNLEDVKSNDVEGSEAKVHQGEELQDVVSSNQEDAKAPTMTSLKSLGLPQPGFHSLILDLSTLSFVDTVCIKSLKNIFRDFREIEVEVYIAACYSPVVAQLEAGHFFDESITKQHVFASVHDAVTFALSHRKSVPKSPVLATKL
In short: (§1)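 FRT cells expressing the given slc26 transporter plus EYFP-H148Q/I152L/F46L were preincubated 10 min with 0 or 10 µM compound in PBS. Iodide-substituted PBS was then added (140 mM NaCl replaced by NaI). The rate of YFP fluorescence quenching gave chloride/iodide exchange.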

[2] = biological target: T2, Solute carrier family 26 member 9 (Homo sapiens) (UniProt Q7LBE3); assay: Inhibition of human slc26a9 expressed in FRT cells co-expressing EYFP-H148Q/I152L/F46L assessed as reduction in protein-mediated chloride/iodide exchange at 10 uM preincubated for 10 mins followed by NaI-substituted PBS addition and measured by YFP-based fluorescence assay; in short: as §1
T2 sequence (whole entry): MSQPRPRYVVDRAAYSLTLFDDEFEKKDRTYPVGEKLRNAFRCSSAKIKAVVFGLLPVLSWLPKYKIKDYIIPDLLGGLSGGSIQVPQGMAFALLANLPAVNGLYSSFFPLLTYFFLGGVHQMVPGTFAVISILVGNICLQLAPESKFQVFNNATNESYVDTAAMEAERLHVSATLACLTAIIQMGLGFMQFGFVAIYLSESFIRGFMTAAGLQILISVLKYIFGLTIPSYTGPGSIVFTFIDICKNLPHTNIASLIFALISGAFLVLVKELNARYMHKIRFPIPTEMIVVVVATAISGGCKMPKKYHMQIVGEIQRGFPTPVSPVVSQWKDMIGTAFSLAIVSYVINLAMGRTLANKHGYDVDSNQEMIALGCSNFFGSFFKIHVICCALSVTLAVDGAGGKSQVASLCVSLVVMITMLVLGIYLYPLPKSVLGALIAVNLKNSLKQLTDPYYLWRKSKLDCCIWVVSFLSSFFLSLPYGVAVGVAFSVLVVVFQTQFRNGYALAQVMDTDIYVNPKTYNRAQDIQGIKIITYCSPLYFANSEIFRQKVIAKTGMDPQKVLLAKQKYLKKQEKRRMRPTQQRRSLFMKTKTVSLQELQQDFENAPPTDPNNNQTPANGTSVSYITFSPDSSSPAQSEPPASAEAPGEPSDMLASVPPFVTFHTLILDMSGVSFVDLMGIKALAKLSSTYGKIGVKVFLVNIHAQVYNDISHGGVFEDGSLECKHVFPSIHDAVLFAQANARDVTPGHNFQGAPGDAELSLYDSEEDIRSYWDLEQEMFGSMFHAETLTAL

Pendrin (Mus musculus) = biological target: T3, Pendrin (Mus musculus) (UniProt Q9R155); assay: Inhibition of mouse slc26a4 expressed in FRT cells co-expressing EYFP-H148Q/I152L/F46L assessed as reduction in protein-mediated chloride/iodide exchange at 10 uM preincubated for 10 mins followed by NaI-substituted PBS addition and measured by YFP-based fluorescence assay; in short: as §1
T3 sequence (whole entry): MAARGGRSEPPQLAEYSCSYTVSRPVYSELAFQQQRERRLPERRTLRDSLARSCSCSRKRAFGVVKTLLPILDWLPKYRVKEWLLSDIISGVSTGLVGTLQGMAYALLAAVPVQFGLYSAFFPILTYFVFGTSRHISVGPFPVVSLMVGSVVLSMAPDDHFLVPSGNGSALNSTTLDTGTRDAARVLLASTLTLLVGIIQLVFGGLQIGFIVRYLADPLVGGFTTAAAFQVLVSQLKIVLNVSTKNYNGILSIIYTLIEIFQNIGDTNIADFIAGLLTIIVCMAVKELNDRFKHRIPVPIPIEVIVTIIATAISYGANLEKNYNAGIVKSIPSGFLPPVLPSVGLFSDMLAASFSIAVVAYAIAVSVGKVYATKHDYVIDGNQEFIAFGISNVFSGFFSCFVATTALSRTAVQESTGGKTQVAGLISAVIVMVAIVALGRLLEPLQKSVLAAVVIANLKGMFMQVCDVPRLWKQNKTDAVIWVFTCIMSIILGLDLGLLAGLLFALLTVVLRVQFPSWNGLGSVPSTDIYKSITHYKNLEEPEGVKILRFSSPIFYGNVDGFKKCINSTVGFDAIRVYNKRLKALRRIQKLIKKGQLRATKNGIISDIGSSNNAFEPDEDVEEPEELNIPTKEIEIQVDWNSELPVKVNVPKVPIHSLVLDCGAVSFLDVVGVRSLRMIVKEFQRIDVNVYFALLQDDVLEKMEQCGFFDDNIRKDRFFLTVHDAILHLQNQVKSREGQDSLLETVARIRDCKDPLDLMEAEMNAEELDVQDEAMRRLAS

Measured: inhibition

Cc1c(CC(=O)O)c(=O)oc2c(C)c(OCc3cccc(I)c3)ccc12
inactive: [1] | [2] | Pendrin (Mus musculus)

Cc1c(CC(=O)O)c(=O)oc2c(C)c(OCc3cccc(C(F)(F)F)c3)ccc12
inactive: [1] | [2] | Pendrin (Mus musculus)

Source: ChEMBL document CHEMBL4373708 (J Med Chem, 2019)
